The record followed here is ChEMBL document CHEMBL3400080, “Design, synthesis, optimization and antiviral activity of a class of hybrid dengue virus E protein inhibitors” (Bioorg Med Chem Lett, 2015).

SMILES strings stand for the structures. Bounds are passed on as bounds.

Usually CC50 stands for the concentration at which the toxic effect on the cells reaches its halfway point. The term EC50 denotes the midpoint of the concentration-response curve. The term IC50 denotes the concentration that gives 50% inhibition.

Data set [1] can be described thus: Selectivity index, CC50 for african green monkey Vero B cells to EC50 for DENV serotype 2 strain New Guinea C by virus yield-reduction assay. It counts as toxicity, cell-based. As to conditions: read-out: Selectivity Index. In short, it runs like this: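 Selectivity index is CC50 divided by EC50. The EC50 comes from a dose-response measurement of the dengue virus RNA produced by virus-infected cells treated with compound (virus yield reduction).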

Data set [2] can be described thus: Selectivity index, CC50 for african green monkey Vero B cells to EC50 for DENV serotype 2 strain New Guinea C by CPE-reduction assay.
The nature of data set [3]: Cytotoxicity against DENV serotype 2 strain New Guinea C infected african green monkey Vero B cells by virus yield-reduction assay. As to conditions: chlorocebus sabaeus. It counts as cell-based.
In data set [4] the test system is dengue virus type 2. Put plainly: Antiviral activity against DENV serotype 2 strain New Guinea C infected in african green monkey Vero cells assessed as reduction in production and release of infectious progeny virions after 2 hrs by virus yield-reduction assay. In kind it is functional, organism-based. In short, it runs like this: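 Dose-response validation in virus-infected, compound-treated cells. Read-out was the amount of dengue viral RNA produced, quantified as a virus yield reduction. EC50 was derived from this.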

Data set [5] in a line: Cytotoxicity against DENV serotype 2 strain New Guinea C infected african green monkey Vero B cells by CPE-reduction assay. It counts as cell-based. As to conditions: chlorocebus sabaeus.
The test system of data set [6] is dengue virus type 2. Put plainly: Antiviral activity against DENV serotype 2 strain New Guinea C infected in african green monkey Vero-B cells assessed as inhibition of virus-induced cytopathic effect after 2 hrs by CPE-reduction assay. In kind it is functional, organism-based. In short, it runs like this:
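Virus and compound mixed and pre-incubated together for 2 h at 37 °C before being added to cells. Co-addition without pre-incubation was also tested. Read-out was inhibition of virus-induced cytopathic effect (cell death). EC50 was taken from the dose-response.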

A further data set concerns Yellow fever virus. Kind of data set: Antiviral activity against Yellow fever virus. It counts as functional, organism-based.
Data set [7] has as its system dengue virus type 2. Put plainly: Antiviral activity against DENV serotype 2 strain New Guinea C infected in BHK-21 cells assessed as inhibition of plaque formation after 2 hrs by plaque-reduction assay. It counts as functional, organism-based. In short, it runs like this: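 Dose-response effect on production of infectious dengue virus serotype 2 progeny, read as plaque formation. EC50 was derived from the plaque counts.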
Background: Plaques are areas of infected cells; plaque reduction assays count them against a control.

Take `COc1ccc(C2=NN(c3nc(-c4ccc(Cl)cc4)cs3)C(c3ccc(O)c(OC)c3)C2)cc1` (stereo unspecified): in data set [1], the selectivity ratio came out at 8. Also, the “Selectivity Index” value in data set [2] is on record as 3. Moreover, the CC50 worked out at 54.6 µM in data set [3] and 2.4 µM in data set [5]. Besides, the concentration for a half-maximal effect (EC50) in the data set on dengue virus type 2 [4] is 7 µM; in the data set with dengue virus type 2 [6] it was 0.79 µM.

`Nc1ccccc1SCc1csc(-c2ccc(Cl)cc2)n1` yielded an IC50 in the data set on Yellow fever virus of 31 µM.

For the molecule `C/C(=N\Nc1nc(-c2ccc(Cl)cc2)cs1)c1ccc(O)cc1`, in data set [1], the selectivity ratio is 95. Besides, the “Selectivity Index” value in data set [2] came out at 25. The CC50 was 125 µM in data set [3] and 145 µM in data set [5]. The concentration giving a half-maximal response (EC50) in the data set with dengue virus type 2 [4] was 1.32 µM; in the data set with dengue virus type 2 [7] (BHK-21, 2 h), 1.39 µM; in the data set on dengue virus type 2 [6], 5.8 µM. In addition, the inhibition result in the data set on dengue virus type 2 [7] was “Dose-dependent effect”.

In the case of `COc1ccc(C2=NN(c3nc(-c4ccc(-c5ccccc5)cc4)cs3)C(c3ccc(O)cc3)C2)cc1` (stereo unspecified), in data set [1], the selectivity ratio is 5. The “Selectivity Index” value in data set [2] was above 4. Also, the 50% cytotoxic concentration (CC50) in data set [3] was 99.3 µM; in data set [5], above 99 µM. The EC50 was 18.6 µM with dengue virus type 2 [4] and 24.8 µM with dengue virus type 2 [6].

Turning to `Oc1ccc(/C=N/Nc2nc(-c3ccc(-c4ccccc4)cc3)cs2)cc1`, in data set [1], the selectivity ratio was above 25. Further, the “Selectivity Index” value in data set [2] is recorded as above 8. Also, the 50% cytotoxic concentration (CC50) in data set [3] and in data set [5] was above 135 µM in each case. Also, the half-maximal effective concentration (EC50) was 5.29 µM in the data set on dengue virus type 2 [4] and 16.8 µM in the data set on dengue virus type 2 [6].

On to `C(=N\Nc1nc(-c2ccc(-c3ccccc3)cc2)cs1)/c1ccccc1`, for which the selectivity ratio in data set [1] was above 1. Also, the “Selectivity Index” value in data set [2] is above 4. Moreover, the CC50 in data set [3] and in data set [5] was above 141 µM in each case. The EC50 is 128 µM in the data set on dengue virus type 2 [4] and 35.2 µM with dengue virus type 2 [6].

Regarding `NC(=O)c1ncn([C@@H]2O[C@H](CO)[C@@H](O)[C@H]2O)n1` [RIBAVIRIN], the selectivity ratio in data set [1] was above 9. For the same molecule, the CC50 in data set [3] is above 410 µM. Also, the concentration for a half-maximal effect (EC50) in the data set on dengue virus type 2 [4] was found to be 47.9 µM.

On to `C/C(=N\Nc1nc(-c2ccc(-c3ccccc3)cc2)cs1)c1ccc([N+](=O)[O-])cc1`, for which, in data set [1], the selectivity ratio was found to be 6. Further, in data set [2], the “Selectivity Index” value worked out at 2. Also, the 50% cytotoxic concentration (CC50) in data set [3] was 70.8 µM; in data set [5] it was 82 µM. Further, the EC50 in the data set on dengue virus type 2 [4] is 12.2 µM; with dengue virus type 2 [6] it was 41 µM.

On to `COc1ccc(C2=NN(c3nc(-c4ccc(-c5ccccc5)cc4)cs3)C(c3ccc(O)c(OC)c3)C2)cc1` (stereo unspecified), for which the selectivity ratio in data set [1] is 7. In addition, in data set [2], the “Selectivity Index” value stood at 2. For the same molecule, the figures for the CC50 in data set [3] and in data set [5] were 25.6 µM and 16.8 µM, respectively. For the same molecule, the EC50 in the data set with dengue virus type 2 [4] came to 3.79 µM; with dengue virus type 2 [6], 8.4 µM.

On to `Cc1nc(-n2nc(-c3ccccc3)cc2-c2ccccc2)sc1C(=O)/C=C/c1ccc(Cl)c(Cl)c1`, for which, in the data set with Yellow fever virus, half-maximal inhibition (IC50) required 51 µM.

As to `Oc1ccc(C2=NN(c3nc(-c4ccc(-c5ccccc5)cc4)cs3)C(c3ccccc3)C2)cc1` (stereo unspecified), in data set [1], the selectivity ratio is 10. Moreover, the “Selectivity Index” value in data set [2] turned out to be 6. For the same molecule, the results for the CC50 in data set [3] and in data set [5] were 86.8 µM and 79.2 µM, respectively. Besides, the EC50 amounted to 8.44 µM with dengue virus type 2 [4] and 13.2 µM with dengue virus type 2 [6].

As for `COc1ccc(/C(C)=N/Nc2nc(-c3ccc(-c4ccccc4)cc3)cs2)cc1`, the selectivity ratio in data set [1] amounted to 7. In data set [2], the “Selectivity Index” value was found to be 2. Moreover, the half-maximal cytotoxic concentration (CC50) in data set [3] came to 117 µM; in data set [5], 200 µM. Moreover, the half-maximal effective concentration (EC50) in the data set with dengue virus type 2 [4] was determined as 17.7 µM; with dengue virus type 2 [6], 100 µM.
